ChEMBL document CHEMBL2417547 (J Med Chem, 2013)

Tests used:
[1] = Cytotoxicity against HEK293 cells after 24 hrs; type: cell-based; details: human, read-out: LC50
Procedure, shortened: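 HEK 293 cells seeded at 2 × 10⁵ cells per well; compounds added 24 h after seeding at 1% final DMSO. Living cell mass determined after 24 h incubation; LC₅₀ calculated. Doxorubicin positive control, rifampicin negative control. Mean of more than three repeats.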

CYP19 (aromatase) = target: T1, CYP19 (aromatase) (Homo sapiens, UniProt P11511); assay: Inhibition of microsomal CYP19 in human placenta using [1beta-3H]-androstenedione as substrate at 2 uM by 3H2O method relative to control; details: placental microsomes, probe [1beta-3H]-androstenedione
T1 sequence (P11511 whole entry): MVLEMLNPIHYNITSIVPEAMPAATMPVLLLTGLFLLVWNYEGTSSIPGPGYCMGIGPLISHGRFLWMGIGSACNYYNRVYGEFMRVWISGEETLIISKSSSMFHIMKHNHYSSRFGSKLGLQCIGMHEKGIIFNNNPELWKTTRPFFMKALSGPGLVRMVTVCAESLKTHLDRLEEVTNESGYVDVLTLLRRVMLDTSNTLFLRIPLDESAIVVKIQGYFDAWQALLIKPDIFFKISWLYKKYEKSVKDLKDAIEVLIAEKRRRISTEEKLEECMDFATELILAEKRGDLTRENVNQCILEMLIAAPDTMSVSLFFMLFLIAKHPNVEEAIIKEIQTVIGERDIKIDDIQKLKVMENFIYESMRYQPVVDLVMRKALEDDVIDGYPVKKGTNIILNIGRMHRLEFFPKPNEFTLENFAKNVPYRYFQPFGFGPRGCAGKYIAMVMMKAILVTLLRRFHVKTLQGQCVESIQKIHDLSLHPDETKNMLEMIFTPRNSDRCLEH
Procedure, shortened: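 Human placental microsomes as the CYP19 source, with [1β-3H]androstenedione at 500 nM. Activity read by 3H2O release. Compound at 2 μM. Percent inhibition is the mean of at least three experiments (deviations <25%); values ≤5% are not significant.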

CYP17 = target: T2, CYP17 (Homo sapiens, UniProt P05093); assay: Inhibition of human CYP17 expressed in Escherichia coli co-expressing rat NADPH-P450 reductase using progesterone as substrate at 2 uM relative to control; details: probe progesterone
T2 sequence (P05093 whole entry): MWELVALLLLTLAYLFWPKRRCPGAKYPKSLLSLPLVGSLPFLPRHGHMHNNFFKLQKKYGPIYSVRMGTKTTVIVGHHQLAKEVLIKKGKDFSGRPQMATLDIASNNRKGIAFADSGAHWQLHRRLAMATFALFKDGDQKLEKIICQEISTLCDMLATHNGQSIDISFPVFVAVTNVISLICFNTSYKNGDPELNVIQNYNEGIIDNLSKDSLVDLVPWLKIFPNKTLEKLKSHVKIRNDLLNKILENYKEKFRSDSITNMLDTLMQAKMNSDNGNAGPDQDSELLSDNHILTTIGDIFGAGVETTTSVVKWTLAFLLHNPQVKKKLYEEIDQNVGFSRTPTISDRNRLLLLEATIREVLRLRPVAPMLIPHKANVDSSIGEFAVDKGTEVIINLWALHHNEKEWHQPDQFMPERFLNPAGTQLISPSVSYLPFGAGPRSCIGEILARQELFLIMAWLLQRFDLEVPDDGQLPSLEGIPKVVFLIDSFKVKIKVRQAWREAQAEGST
Procedure, shortened: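 Human CYP17 expressed in E. coli, co-expressing rat NADPH-P450 reductase. Progesterone substrate at 25 μM with NADPH cofactor. Test compound at 2 μM. Percent inhibition is the mean of at least three experiments (deviations <25%); values ≤5% are treated as not significant.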

Homo sapiens = species on record: Homo sapiens; assay: Selectivity factor, ratio of IC50 for human CYP11B2 to IC50 for human CYP11B1
Procedure, shortened: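 V79MZh hamster fibroblasts expressing human CYP11B1 or CYP11B2 were incubated with [1,2-3H]-11-deoxycorticosterone (100 nM) plus inhibitor at a range of concentrations. […] The selectivity factor is IC50(CYP11B2)/IC50(CYP11B1).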

[2] = target: T3, Cytochrome P450 11B2, mitochondrial (Homo sapiens, UniProt P19099); assay: Inhibition of human CYP11B2 expressed in hamster V79MZh cells using [1,2-3H]-11-deoxycorticosterone as substrate; type: cell-based
T3 sequence (P19099 whole entry): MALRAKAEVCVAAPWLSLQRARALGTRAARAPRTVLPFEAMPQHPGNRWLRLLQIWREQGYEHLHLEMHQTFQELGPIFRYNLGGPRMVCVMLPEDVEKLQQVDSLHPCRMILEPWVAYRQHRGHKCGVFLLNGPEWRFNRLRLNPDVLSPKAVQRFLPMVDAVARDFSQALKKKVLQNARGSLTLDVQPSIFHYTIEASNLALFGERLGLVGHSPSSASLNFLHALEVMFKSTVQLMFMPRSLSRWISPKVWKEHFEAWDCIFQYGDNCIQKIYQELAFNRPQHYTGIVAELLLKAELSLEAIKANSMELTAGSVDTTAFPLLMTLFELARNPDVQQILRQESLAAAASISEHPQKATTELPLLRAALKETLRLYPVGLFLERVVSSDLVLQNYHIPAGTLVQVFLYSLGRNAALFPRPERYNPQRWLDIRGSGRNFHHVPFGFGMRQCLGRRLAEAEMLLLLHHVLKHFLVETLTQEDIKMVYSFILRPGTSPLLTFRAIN
Procedure, shortened: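 V79MZh hamster fibroblasts expressing human CYP11B1 or CYP11B2 were incubated with [1,2-3H]-11-deoxycorticosterone (100 nM) plus inhibitor at a range of concentrations. The selectivity factor is IC50(CYP11B2)/IC50(CYP11B1).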

[3] = Half life in rat liver S9 fraction at 1 uM by LC-MS/MS analysis; type: ADME, subcellular
Procedure, shortened: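 Test compound at 1 μM with 1 mg/mL pooled rat liver S9, 2 mM NADPH regenerating system, 1 mM UDPGA and 0.1 mM PAPS (phase I and II), 37 °C. Sampled at 0, 5, 15 and 60 min and quenched with 2 volumes of cold acetonitrile containing internal standard. Remaining compound measured by LC-MS/MS to give t1/2 and CLint; mean of more than three repeats.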

Which results are given for Cc1cncc(Cc2ccc(-c3ccccc3)nc2)c1?
CC50 at 24 h [1]: 61.4 µM; inhibition at 2 µM (CYP19 (aromatase)): 1%; inhibition at 2 µM (CYP17): 5%; Ratio IC50 (Homo sapiens): 15.1; IC50 [2]: 0.033 µM; half-life at 1 µM [3]: 16 min
